The values below come from ChEMBL document CHEMBL3046297, “Molecular design of antifungal agents” (J Agric Food Chem, 2002).

The subject of data set [1] is Radical scavenging activity. Kind of data set: Antioxidant activity assessed as DPPH free radical scavenging activity up to 800 ug/ml after 20 min. Format: functional. Put shortly: (§1)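 DPPH scavenging. The mix held 100 mM acetate buffer pH 5.5, ethanol, ethanolic DPPH and sample. It stood 20 min at room temperature, then absorbance was read at 517 nm. Results are % decrease versus a DPPH control. IC50 was interpolated from concentration-inhibition curves, as the mean of triplicates.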
(In general: DPPH is a stable violet radical that fades when it is reduced.)

In data set [2] the test system is Saccharomyces cerevisiae. The data set can be described thus: Antifungal activity against Saccharomyces cerevisiae ATCC 7754 after 48 hr by broth macrodilution method. Conditions: ATCC 7754, 48 h.
Data set [3] relates to Radical scavenging activity. The data set can be described thus: Antioxidant activity assessed as DPPH free radical scavenging activity after 20 min. Format: functional. The procedure, abridged:
as §1

The test system of data set [4] is Saccharomyces cerevisiae. The data set can be described thus: microbe, parasite or virus in culture. Format: functional. The note with it: ATCC 7754, 48 h.
The test system of data set [5] is Saccharomyces cerevisiae. The data set can be described thus: microbe, parasite or virus in culture. It counts as functional. The note with it: ATCC 7754, 48 h. The source holds these as a separate data set.
The test system of data set [6] is Saccharomyces cerevisiae. The data set can be described thus: microbe, parasite or virus in culture. It counts as functional. Conditions: ATCC 7754, 48 h. This is another data set of the same source.
The subject of data set [7] is Saccharomyces cerevisiae. Kind of data set: microbe, parasite or virus in culture. It counts as functional. The note with it: ATCC 7754, 48 h. This is another data set of the same source.
The subject of data set [8] is Saccharomyces cerevisiae. Kind of data set: Drug uptake in Saccharomyces cerevisiae ATCC 7754 at 50 to 100 ug/ml after 5 seconds. Format: ADME, organism-based. The note with it: in vivo, 5 s. Put shortly: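 Adsorption to cells. Yeast grown overnight with shaking in YPD at 30 °C was washed twice in 50 mM MOPS pH 6.0. Compound was mixed with or without cells (10^8 cells/mL) in this buffer at 30 °C and vortexed 5 s. After 2 min centrifugation, supernatant absorbance was read at 272 nm.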

In data set [9] the test system is Saccharomyces cerevisiae. Kind of data set: Antifungal activity against Saccharomyces cerevisiae ATCC 7754 at MFC to 4 times MFC treated 4 hr after incubation measured up to 30 hr. It counts as functional, organism-based. Put shortly:
(§2)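 Growth-stage kill test. Yeast at 10^5 cells/mL was inoculated into ME broth. Compound at MFC, 2× MFC or 4× MFC was added after 0, 4 or 24 h of incubation, and viable cells were then followed over time.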

Data set [10] deals with Saccharomyces cerevisiae. Kind of data set: Antifungal activity against Saccharomyces cerevisiae ATCC 7754 at MFC to 4 times MFC treated 24 hr after incubation measured up to 30 hr. It counts as functional, organism-based. The procedure, abridged:
as §2

In data set [11] the test system is Saccharomyces cerevisiae. The data set can be described thus: Antifungal activity against Saccharomyces cerevisiae ATCC 7754 at MFC after 2 hr. Format: functional, organism-based. Put shortly:
(§3)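 Time-kill assay. A 5-h, 30 °C preculture was inoculated into ME broth containing compound, initial 5.8 × 10^5 CFU/mL, then grown at 30 °C without shaking. Samples were taken at selected times over 48 h, serially diluted in sterile saline and plated on YPD agar. Plates were incubated 24 h at 30 °C before counting viable CFU.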

The test system of data set [12] is Saccharomyces cerevisiae. Kind of data set: Antifungal activity against Saccharomyces cerevisiae ATCC 7754 at 3.13 to 12.5 ug/ml after 1 hr by time kill analysis. It counts as functional, organism-based. Put shortly: as §3
In data set [13] the test system is Saccharomyces cerevisiae. The data set can be described thus: Antifungal activity against Saccharomyces cerevisiae ATCC 7754 at 12.5 to 50 ug/ml after 1 hr by time kill analysis. Format: functional, organism-based. Put shortly:
as §3

Each structure is given as a SMILES string. In brackets after ≈: the same amount, converted by molar mass. Activity calls are given as the source filed them. The calls are words filed in the database; no cut-off is given here. Bounds are passed on as bounds.

`CCCCCCOC(=O)c1cc(O)cc(O)c1` [HEXYL 3,5-DIHYDROXYBENZOATE]: the result in [1] was inactive. For the same molecule, the MIC in [2] is over 800 µg/mL.
Turning to `CCCCCCCCCCCO` [UNDECANOL], in data set [2], the MFC amounted to 25 µg/mL (≈ 145 µM) and the MIC stood at 25 µg/mL (≈ 145 µM).
In data set [2], `O=C(O)c1ccc(O)cc1` [PARABEN] came in with an MFC of over 3200 µg/mL and an MIC of 1600 µg/mL (≈ 11600 µM).
As for `CCCCCCCCCOC(=O)c1ccc(O)c(OC)c1`, the outcome in data set [3] was Active. In data set [2], this molecule had an MFC of over 400 µg/mL and an MIC of over 400 µg/mL.
For the molecule `O=C(O)c1cc(O)cc(O)c1` [3,5-DIHYDROXYBENZOIC ACID], in [2], the MFC was over 3200 µg/mL and the MIC came to 3200 µg/mL (≈ 20800 µM).
`CCCCCCCCCOC(=O)c1ccccc1` [NONYL BENZOATE]: the result in data set [3] was inactive. Also, the MIC in [2] is over 400 µg/mL.
In the case of `C/C=C/C=C/C(=O)O` [SORBIC ACID], the MIC is over 1600 µg/mL in [4], over 1600 µg/mL in data set [5], 400 µg/mL (≈ 3570 µM) in data set [6] and 800 µg/mL (≈ 7130 µM) in data set [7]. Moreover, the MFC turned out to be 1600 µg/mL (≈ 14300 µM) in data set [6] and 3200 µg/mL (≈ 28500 µM) in data set [7].
For `CCCCCCCCCOC(=O)c1ccc(O)c(O)c1` [NONYL 3,4-DIHYDROXYBENZOATE], the result in data set [3] was Active. In [2], the MFC worked out at 12.5 µg/mL (≈ 44.6 µM) and the MIC amounted to 6.25 µg/mL (≈ 22.3 µM).
Turning to `COC(=O)c1cc(O)c(O)c(O)c1` [GALLIC ACID METHYL ESTER], the MIC in data set [2] is over 3200 µg/mL.
Regarding `CCCCCCCCCCCCO` [DODECANOL], the MFC in data set [2] was over 1600 µg/mL.
In the case of `CCCCCCOC(=O)c1cc(O)c(O)c(O)c1` [HEXYL GALLATE], in [2], the MFC stood at 400 µg/mL (≈ 1570 µM) and the MIC was 400 µg/mL (≈ 1570 µM).
In data set [2], `CCCCCCCCCCCOC(=O)c1cc(O)c(O)c(O)c1` [UNDECYL GALLATE] registered an MFC of over 1600 µg/mL and an MIC of over 1600 µg/mL.
As for `CCCCCCCCCCO` [DECANOL], in [2], the MFC is 50 µg/mL (≈ 316 µM) and the MIC is 50 µg/mL (≈ 316 µM).
Take `O=C(O)c1ccccc1` [BENZOIC ACID]: the MIC in data set [4] is over 1600 µg/mL; in data set [5] it was over 1600 µg/mL; in data set [6], 800 µg/mL (≈ 6550 µM); in data set [7], 800 µg/mL (≈ 6550 µM); in [2] it was 800 µg/mL (≈ 6550 µM). The MFC in [6], in [7] and in [2] was 1600 µg/mL (≈ 13100 µM) in each case.
On to `CCCCCCCCCOC(=O)c1cc(O)c(O)c(O)c1` [NONYL GALLATE], for which the MFC in data set [4] amounted to 25 µg/mL (≈ 84.4 µM); in [5], 50 µg/mL (≈ 169 µM); in data set [6], 12.5 µg/mL (≈ 42.2 µM); in data set [7], 12.5 µg/mL (≈ 42.2 µM); in [2], 12.5 µg/mL (≈ 42.2 µM). Further, the MIC in [4] is 12.5 µg/mL (≈ 42.2 µM); in data set [5] it was 25 µg/mL (≈ 84.4 µM); in data set [6] it was 6.25 µg/mL (≈ 21.1 µM); in data set [7], 6.25 µg/mL (≈ 21.1 µM); in data set [2] it was 6.25 µg/mL (≈ 21.1 µM). For the same molecule, the outcome in data set [3], in data set [9], in data set [10], in [11] and in data set [12] was Active. In addition, in [8], the Drug uptake entry is “Active”.
In [2], `CCCOC(=O)c1cc(O)c(O)c(O)c1` [PROPYL GALLATE] registered an MFC of over 3200 µg/mL and an MIC of 3200 µg/mL (≈ 15100 µM).
In [2], `CCCCCCO` [1-HEXANOL] had an MFC of over 1600 µg/mL and an MIC of over 1600 µg/mL.
For the molecule `CCCCCCCCCOC(=O)c1cccc(O)c1` [NONYL 3-HYDROXYBENZOATE], the outcome in [3] was inactive. Also, in data set [2], the MFC was over 400 µg/mL and the MIC was over 400 µg/mL.
In data set [2], `O=C(O)c1ccc(O)c(O)c1` [PROTOCATECHUIC ACID] yielded an MFC of over 3200 µg/mL and an MIC of 3200 µg/mL (≈ 20800 µM).
On to `CCCCCCOC(=O)c1ccc(O)cc1` [HEXYL 4-HYDROXYBENZOATE], for which, in data set [1], the outcome was inactive. For the same molecule, the MIC in data set [2] was over 800 µg/mL.
Consider `CCCCCCCCCO` [NONANOL], for which, in data set [2], the MFC was 200 µg/mL (≈ 1390 µM) and the MIC is 100 µg/mL (≈ 693 µM).
In data set [2], `O=C(O)c1cc(O)c(O)c(O)c1` [GALLIC ACID] gave an MIC of over 3200 µg/mL.
`CCCCCCCCCOC(=O)c1cc(O)cc(O)c1` [NONYL 3,5-DIHYDROXYBENZOATE]: the outcome in data set [3] was inactive. Further, in data set [2], the MFC is over 400 µg/mL and the MIC was over 400 µg/mL.
`CCCCCCOC(=O)c1ccc(O)c(O)c1` [HEXYL 3,4-DIHYDROXYBENZOATE]: in [2], the MFC was 400 µg/mL (≈ 1680 µM) and the MIC came out at 400 µg/mL (≈ 1680 µM).
With `CCCCCCCCCCCCCO` [TRIDECAN-1-OL], the MIC in data set [2] is over 1600 µg/mL.
In data set [2], `CCCCCCCO` [1-HEPTANOL] had an MFC of over 1600 µg/mL and an MIC of 800 µg/mL (≈ 6880 µM).
The like results for `CCCCCCCCO` [OCTANOL] were, in that order, 800 µg/mL (≈ 6140 µM) and 200 µg/mL (≈ 1540 µM).
For the molecule `CC(C)=CCC/C(C)=C/COC(=O)c1cc(O)c(O)c(O)c1` [Geranyl gallate], the result in data set [13] was Active. In addition, in data set [2], the MFC was determined as 50 µg/mL (≈ 163 µM) and the MIC was 50 µg/mL (≈ 163 µM).
In data set [2], `CCCCCCCOC(=O)c1cc(O)c(O)c(O)c1` [HEPTYL GALLATE] displayed an MFC of 100 µg/mL (≈ 373 µM) and an MIC of 100 µg/mL (≈ 373 µM).
In data set [2], `CCCCCCCCCCOC(=O)c1cc(O)c(O)c(O)c1` [DECYL GALLATE] yielded an MFC of 25 µg/mL (≈ 80.5 µM) and an MIC of 12.5 µg/mL (≈ 40.3 µM).
`CCCCCCCCCOC(=O)c1ccc(O)cc1` [NONYL 4-HYDROXYBENZOATE]: the outcome in data set [3] was inactive. The same molecule registered an MIC in [2] of over 400 µg/mL.
Take `O=C(OC1CCC2CCCCC2C1)c1cc(O)c(O)c(O)c1` (configuration not stated) [DECAHYDRO-2-NAPHTHYL GALLATE]: in data set [2], the MFC amounted to 50 µg/mL (≈ 163 µM) and the MIC was found to be 50 µg/mL (≈ 163 µM).
Take `CCCCCCCCCCCCOC(=O)c1cc(O)c(O)c(O)c1` [DODECYL GALLATE]: in data set [8], the Drug uptake entry is “Active”. Further, in data set [2], the MFC is over 1600 µg/mL and the MIC was over 1600 µg/mL.
As for `O=C(O)c1cccc(O)c1` [3-HYDROXYBENZOIC ACID], in [2], the MFC is over 3200 µg/mL and the MIC worked out at 3200 µg/mL (≈ 23200 µM).
With `CCCCCCCCCOC(=O)c1ccc(OC)c(O)c1`, the result in data set [3] was Active. In data set [2], the MFC was over 400 µg/mL and the MIC was over 400 µg/mL.
